Measurements pooled from the literature.
Protocols differ between the studies behind these lines.
FPR1: fMet-Leu-Phe receptor (FPR1, Homo sapiens, UniProt P21462)
DNA dC->dU-editing enzyme APOBEC-3B: DNA dC->dU-editing enzyme APOBEC-3B (Homo sapiens, UniProt Q9UH17)
SLC6A2: Sodium-dependent noradrenaline transporter (SLC6A2, Homo sapiens, UniProt P23975)

Structure (SMILES) | target | test | system | conditions | inhibition [%]
CCc1cc2c(=O)c(-c3nc4ccccc4n3C)c(C)oc2cc1OC(C)=O | FPR1 | calcium signal, antagonist |  | 50 µM | 100
CNC(=O)c1cc(Oc2ccc(NC(=O)Nc3ccc(Cl)c(C(F)(F)F)c3)cc2)ccn1 | Fibroblast growth factor receptor 1 (FGFR1, Homo sapiens, UniProt P11362, V561M) | cell-free assay |  | 10 µM | 84
COc1ccccc1-c1c(C(F)(F)F)oc2cc(OC(=O)c3ccco3)ccc2c1=O | FPR1 | calcium signal, antagonist |  | 50 µM | 100
O=c1c(-c2ccc(O)cc2)coc2c(OC3OC(CO)C(O)C(O)C3O)c(O)ccc12 (stereo not shown) | DNA dC->dU-editing enzyme APOBEC-3B | enzyme activity, inhibitor, fluorescence |  | 100 µM | 37.5
CC(=O)N[C@H]1CSSC[C@@H](C(=O)N[C@H](Cc2c[nH]c3ccccc23)C(N)=O)NC(=O)[C@H](Cc2ccccc2)NC(=O)[C@H](CCCNC(=N)N)NC1=O | Melanocortin receptor 4 (MC4R, Homo sapiens, UniProt P32245) | ligand displacement, radioligand |  | 10 µM, 40 min | 0
Clc1ccc(C(c2ccccc2)c2nnnn2CCCCN2CCC(Cc3ccc(Cl)c(Cl)c3)CC2)cc1 (stereo not shown) | SLC6A2 | transporter uptake, inhibitor | HEK293 | 1 µM | 58.9
Nc1ncnc2c1ncn2C1OC(COP(=O)(O)OP(=O)(O)O)C(O)C1O (stereo not shown) | DNA dC->dU-editing enzyme APOBEC-3B | enzyme activity, inhibitor, fluorescence |  | 100 µM | 41.8
CC/C(=N\NC(=O)NCc1cccc(O)c1)c1ccc(O)c(C)c1O | Fibroblast growth factor receptor 4 (FGFR4, Homo sapiens, UniProt P22455, N535K) | enzyme activity, inhibitor |  | 0.1 µM | 3.1
COc1ccccc1-c1c(C(F)(F)F)oc2cc(OC(=O)C3CC3)ccc2c1=O | FPR1 | calcium signal, antagonist |  | 50 µM | 100
CCN1CCN(Cc2ccc(NC(=O)c3ccc(C)c(Oc4ccnc5[nH]ccc45)c3)cc2C(F)(F)F)CC1 | Serine/threonine-protein kinase WNK4 (WNK4, Homo sapiens, UniProt Q96J92) | target engagement in cells, inhibitor, chemoproteomics | Huh-7 | 1 µM | -11.5
Cc1nnc2sc(C(=O)NCc3ccc(S(=O)(=O)C(F)(F)F)cc3)c(N)c2c1C | Glutamate receptor ionotropic, NMDA 1 (Grin1, Rattus norvegicus, UniProt P35439) | ligand displacement, radioligand |  | 10 µM | 14
Clc1ccc(C(c2ccc(Cl)cc2)c2nnnn2CCCCN2CCC(c3ccccc3)CC2)cc1 | SLC6A2 | transporter uptake, inhibitor | HEK293 | 1 µM | 34
Cc1oc2cc(OC(=O)c3ccco3)ccc2c(=O)c1-c1nc2ccccc2n1C | FPR1 | calcium signal, antagonist |  | 50 µM | 100
OCC1OC(Oc2cc(O)cc(/C=C/c3ccc(O)cc3)c2)C(O)C(O)C1O (stereo not shown) | DNA dC->dU-editing enzyme APOBEC-3B | enzyme activity, inhibitor, fluorescence |  | 100 µM | 31.5
CCOC(=O)Oc1ccc2c(=O)c(-c3ccccc3OC)c(C(F)(F)F)oc2c1 | FPR1 | calcium signal, antagonist |  | 50 µM | 80
c1ccc(CCC2CCN(CCCn3nnnc3C(c3ccccc3)c3ccccc3)CC2)cc1 | SLC6A2 | transporter uptake, inhibitor | HEK293 | 1 µM | 74.4
O=C(Oc1ccc2c(=O)c(-c3ccccc3)c(C(F)(F)F)oc2c1)c1cccs1 | FPR1 | calcium signal, antagonist |  | 50 µM | 90
CC(=O)c1nn(CC(=O)N2C[C@H](F)C[C@H]2C(=O)Nc2cccc(Br)n2)c2ccc(-c3cnc(C)nc3)cc12 | Plasma kallikrein (KLKB1, Homo sapiens, UniProt P03952) | enzyme activity, inhibitor |  | 10 µM | 20.8
Fc1ccc(C(c2ccc(F)cc2)c2nnnn2CCCCN2CCC(Cc3ccc(Cl)c(Cl)c3)CC2)cc1 | SLC6A2 | transporter uptake, inhibitor | HEK293 | 1 µM | 75.9
Cc1ccc(Nc2nccc(N(C)c3ccc4c(C)n(C)nc4c3)n2)cc1S(N)(=O)=O | Serine/threonine-protein kinase Chk2 (CHEK2, Homo sapiens, UniProt O96017, I157T) | enzyme activity, inhibitor |  | 0.3 µM | -1
Fc1ccc(C(c2ccc(F)cc2)c2nnnn2CCCCN2CCN(CCCc3ccccc3)CC2)cc1 | SLC6A2 | transporter uptake, inhibitor | HEK293 | 1 µM | 86.4
CCN(CC)c1ccc(C2=NNC(=O)CC2C)cc1[N+](=O)[O-] (stereo not shown) | 3',5'-cyclic-AMP phosphodiesterase 4B (PDE4B, Homo sapiens, UniProt Q07343) | enzyme activity, inhibitor |  | 0.1 µM | 21
Fc1ccc(C(c2ccc(F)cc2)c2nnnn2CCCN2CCC(CCCc3ccccc3)CC2)cc1 | SLC6A2 | transporter uptake, inhibitor | HEK293 | 1 µM | 23.8
CCN(Cc1ccccc1C(F)(F)F)C(=O)C1CCN(S(=O)(=O)c2ccc3[nH]ncc3c2)CC1 | Cysteinyl leukotriene receptor 1 (CYSLTR1, Homo sapiens, UniProt Q9Y271) | ligand displacement, radioligand |  | 10 µM | 38
Clc1ccc(CC2CCN(CCCCn3nnnc3C(c3ccccc3)c3ccccc3)CC2)cc1Cl | SLC6A2 | transporter uptake, inhibitor | HEK293 | 1 µM | 63.9
Cc1c(COc2c(F)cc(F)cc2F)c2c(n1C)C(=O)C=C(NCCCN)C2=O | Ribosyldihydronicotinamide dehydrogenase [quinone] (NQO2, Homo sapiens, UniProt P16083) | cell-free assay, inhibitor |  | 1 µM | 97
Oc1cccc(Nc2nc(-c3ccc(F)cc3F)cs2)c1 | Muscarinic acetylcholine receptor M5 (CHRM5, Homo sapiens, UniProt P08912) | cell-free assay |  | 10 µM | -24.9
Clc1ccc(C(c2ccccc2)c2nnnn2CCCCN2CCN(CCc3ccccc3)CC2)cc1 (stereo not shown) | SLC6A2 | transporter uptake, inhibitor | HEK293 | 1 µM | 47.6
